# Measured values reported in ChEMBL document CHEMBL1140852, “Synthesis, biological evaluation and quantitative structure-activities relationship of flavonoids as vasorelaxant agents” (Bioorg Med Chem, 2009).
# Tested on: Aorta
# Experiment: Vasorelaxant activity in Sprague-Dawley rat aorta assessed as inhibition of phenylephrine-induced contraction after 15 to 20 mins
# Assay type: functional, tissue-based
# Conditions: not given
# Outline: (§1)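 Aortic rings from male Sprague-Dawley rats (4–6 months, ~250 g), equilibrated at least 1 h, then precontracted isometrically with PE (1 µM). Once contraction stabilized (~20 min), compounds were added cumulatively at 15–20 min intervals, up to 300 µM. Vehicle-treated control tissues were run in parallel. Relaxation is expressed as % of PE contraction (Emax), n = 4. EC50 was taken as 50% of maximum relaxation, from nonlinear regression of concentration-response curves.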
row,SMILES,EC50 [µM]
1,O=c1cc(-c2cccc(Br)c2)oc2cc(O)cc(O)c12,36.8
2,C=CCc1c(O)cc(O)c(C(=O)/C=C/c2ccc(O)cc2)c1O,24
3,C=CCc1c(O)ccc(C(=O)/C=C/c2ccc(O)cc2)c1O,89.1
4,O=c1cc(-c2ccc3c(c2)OCO3)oc2cc(O)ccc12,81.7
5,C=CCc1cc(O)cc2c(=O)cc(-c3ccc(O)cc3)oc12,51.3
6,O=C(/C=C/c1ccc2c(c1)OCO2)c1c(O)cc(O)cc1O,22.5
7,O=C1/C(=C/c2ccc3c(c2)OCO3)Oc2cc(O)cc(O)c21,220
8,C=CCc1c(O)cc(O)c2c1OC(c1cccc(O)c1)CC2=O (racemic),37
9,C=CCc1c(O)ccc2c1OC(c1ccc3c(c1)OCO3)CC2=O (racemic),9.4
10,C=CCc1c(O)ccc2c1OC(c1ccc(O)cc1)CC2=O (racemic),26.9
11,O=C1CC(c2cccc(Br)c2)Oc2cc(O)cc(O)c21 (racemic),42.4
12,O=C1CC(c2cccc(Br)c2)Oc2ccc(O)cc21 (racemic),38.5
13,C=CCc1cc(O)cc2c1OC(c1ccc(O)cc1)CC2=O (racemic),34.5
14,C=CCc1cc(O)cc2c1OC(c1cccc(O)c1)CC2=O (racemic),10.2
15,C=CCc1cc(O)cc2c1OC(c1ccc(Cl)cc1)CC2=O (racemic),4.6
16,O=C1CC(c2ccc3c(c2)OCO3)Oc2cc(O)cc(O)c21 (racemic),20.1
17,C=CCc1c(O)cc(O)c2c1OC(c1ccc(O)cc1)CC2=O (racemic),32.1
18,C=CCc1c(O)ccc2c1OC(c1ccc(Cl)cc1)CC2=O (racemic),142

# Same assay, conditions: read-out: pEC50 (converted)
row,SMILES,EC50 [µM]
1,O=c1cc(-c2cccc(Br)c2)oc2cc(O)cc(O)c12,36.3
2,O=C(/C=C/c1cccc(Br)c1)c1c(O)cc(O)cc1O,21.4
3,C=CCc1c(O)cc(O)c(C(=O)/C=C/c2ccc(O)cc2)c1O,24
4,C=CCc1c(O)ccc(C(=O)/C=C/c2ccc(O)cc2)c1O,89.1
5,O=c1cc(-c2ccc3c(c2)OCO3)oc2cc(O)ccc12,81.3
6,C=CCc1cc(O)cc2c(=O)cc(-c3ccc(O)cc3)oc12,51.3
7,O=C(/C=C/c1ccc2c(c1)OCO2)c1c(O)cc(O)cc1O,22.4
8,O=C1/C(=C/c2ccc3c(c2)OCO3)Oc2cc(O)cc(O)c21,224
9,C=CCc1c(O)cc(O)c2c1OC(c1cccc(O)c1)CC2=O (racemic),36.3
10,C=CCc1c(O)ccc2c1OC(c1ccc3c(c1)OCO3)CC2=O (racemic),9.33
11,C=CCc1c(O)ccc2c1OC(c1ccc(O)cc1)CC2=O (racemic),26.9
12,O=C1CC(c2cccc(Br)c2)Oc2cc(O)cc(O)c21 (racemic),43.7
13,O=C1CC(c2cccc(Br)c2)Oc2ccc(O)cc21 (racemic),38
14,C=CCc1cc(O)cc2c1OC(c1ccc(O)cc1)CC2=O (racemic),33.9
15,C=CCc1cc(O)cc2c1OC(c1cccc(O)c1)CC2=O (racemic),10.2
16,C=CCc1cc(O)cc2c1OC(c1ccc(Cl)cc1)CC2=O (racemic),4.68
17,O=C1CC(c2ccc3c(c2)OCO3)Oc2cc(O)cc(O)c21 (racemic),20
18,C=CCc1c(O)cc(O)c2c1OC(c1ccc(O)cc1)CC2=O (racemic),32.4
19,C=CCc1c(O)ccc2c1OC(c1ccc(Cl)cc1)CC2=O (racemic),145
20,O=c1c(O)c(-c2ccc(O)c(O)c2)oc2cc(O)cc(O)c12 [QUERCETIN],245

# Tested on: Aorta
# Experiment: Vasorelaxant activity in Sprague-Dawley rat aorta assessed as inhibition of phenylephrine-induced contraction after 15 to 20 mins relative to phenylephrine
# Assay type: functional
# Conditions: not given
# Outline: as §1
row,SMILES,Emax [%]
1,O=c1cc(-c2cccc(Br)c2)oc2cc(O)cc(O)c12,84.3
2,O=C(/C=C/c1cccc(Br)c1)c1c(O)cc(O)cc1O,99.8
3,C=CCc1c(O)cc(O)c(C(=O)/C=C/c2ccc(O)cc2)c1O,108
4,C=CCc1c(O)ccc(C(=O)/C=C/c2ccc(O)cc2)c1O,73.4
5,C=CCc1cc(O)cc(C(=O)/C=C/c2ccc(O)cc2)c1O,59.8
6,O=C1/C(=C/c2cccc(Br)c2)Oc2cc(O)cc(O)c21,59.2
7,O=c1cc(-c2ccc3c(c2)OCO3)oc2cc(O)ccc12,82.1
8,C=CCc1cc(O)cc2c(=O)cc(-c3ccc(O)cc3)oc12,67.3
9,C=CCc1c(O)ccc(C(=O)/C=C/c2ccc3c(c2)OCO3)c1O,71.8
10,O=C(/C=C/c1ccc2c(c1)OCO2)c1c(O)cc(O)cc1O,104
11,O=C1/C(=C/c2ccc3c(c2)OCO3)Oc2cc(O)cc(O)c21,58.4
12,C=CCc1c(O)ccc2c1OC(c1ccc(O)c(OC)c1)CC2=O (racemic),85
13,C=CCc1c(O)cc(O)c2c1OC(c1cccc(Cl)c1)CC2=O (racemic),76.7
14,C=CCc1c(O)cc(O)c2c1OC(c1ccc(Cl)cc1)CC2=O (racemic),77.6
15,C=CCc1c(O)cc(O)c2c1OC(c1ccc(OC)cc1)CC2=O (racemic),81
16,C=CCc1c(O)cc(O)c2c1OC(c1cccc(O)c1)CC2=O (racemic),97.8
17,C=CCc1c(O)ccc2c1OC(c1ccc3c(c1)OCO3)CC2=O (racemic),96.6
18,C=CCc1c(O)ccc2c1OC(c1ccc(O)cc1)CC2=O (racemic),87.2
19,O=C1CC(c2cccc(Br)c2)Oc2cc(O)cc(O)c21 (racemic),93.5
20,O=C1CC(c2cccc(Br)c2)Oc2ccc(O)cc21 (racemic),91.8
21,C=CCc1c(O)cc(O)c2c1OC(c1cccc(Br)c1)CC2=O (racemic),78.8
22,C=CCc1cc(O)cc2c1OC(c1ccc(O)cc1)CC2=O (racemic),95.3
23,C=CCc1cc(O)cc2c1OC(c1cccc(O)c1)CC2=O (racemic),90.2
24,C=CCc1cc(O)cc2c1OC(c1ccc(Cl)cc1)CC2=O (racemic),95.1
25,O=C1CC(c2ccc3c(c2)OCO3)Oc2cc(O)cc(O)c21 (racemic),97.2
26,C=CCc1c(O)cc(O)c2c1OC(c1ccc(O)cc1)CC2=O (racemic),98.6
27,C=CCc1c(O)ccc2c1OC(c1ccc(Cl)cc1)CC2=O (racemic),70.8
28,O=c1c(O)c(-c2ccc(O)c(O)c2)oc2cc(O)cc(O)c12 [QUERCETIN],91.3
